Source: PMC4819696 (Febs Letters, 2016)
“Also recorded” adds a separate entry of the source. *: point of attachment. Biotin = O=C1N[C@H]2[C@H](CS[C@H]2CCCCC(=O)*)N1

How the values were obtained:
full‐length syntenin = biological target: T1, full‐length syntenin (Homo sapiens, UniProt O00560); test: Surface plasmon resonance; type: binding; details: used as reference channel; 10 mM HEPES, 150 mM NaCl, 0.005% Tween20, pH 7.4
T1 sequence (O00560 1-298): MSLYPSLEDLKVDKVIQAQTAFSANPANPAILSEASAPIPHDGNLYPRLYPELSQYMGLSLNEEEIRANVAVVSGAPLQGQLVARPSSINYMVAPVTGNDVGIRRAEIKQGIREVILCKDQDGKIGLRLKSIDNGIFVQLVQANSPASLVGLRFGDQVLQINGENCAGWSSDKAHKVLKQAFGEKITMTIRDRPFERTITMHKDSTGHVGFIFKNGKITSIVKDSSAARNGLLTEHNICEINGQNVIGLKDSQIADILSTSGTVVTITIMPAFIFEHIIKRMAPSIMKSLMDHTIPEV

syntenin PDZ1‐2 = test: Clonal phage ELISA against PDZ1‐2; type: binding; details: clonal ELISA against the baits PDZ1, PDZ2 or PDZ1‐2
In short: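 Syntenin PDZ1‑2 (107–275), PDZ1 (107–199) and PDZ2 (198–275) were expressed in E. coli ER2566 and purified by nickel affinity. Clones came from five rounds of selection of M13 gene‑8 libraries (random C‑terminal heptamers or internal dodecamers) on immobilized PDZ1‑2, with PBS/0.05% Tween 20 washes. Clones binding PDZ1‑2 but not control GST were sequenced, then each was tested by phage ELISA against immobilized PDZ1‑2, PDZ1 and PDZ2.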

nectin‐1 = type: cell-based; details: freshly plated MCF‐7 cells, fibronectin-coated coverslips, 5 h
C‐terminus of nectin‐1 = type: binding; details: bait C‐terminus of nectin‐1
In short: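 Bait was transformed into MaV203 yeast, followed by 100 μg human fetal brain cDNA library in pEXP‑AD502. About 5 × 10^5 transformants were plated on medium lacking Trp/Leu/His with 20 mM 3‑amino‑1,2,4‑triazole, 30 °C, 5 days. Positives were checked on uracil and β‑galactosidase reporters, PCR‑amplified and retested in fresh bait yeast. Multi‑product colonies were discarded. Inserts were sequenced and in‑frame GAL4AD clones kept.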

syntenin = test: Co-immunoprecipitation of endogenous nectin-1 and syntenin in MCF‐7 cells; type: cell-based; details: IP with nectin‐1 specific antibody, immunoblot with anti‐syntenin antibody
[1] = biological target: T2, full-length syntenin (SPR analyte) (UniProt O00560 1-298); test: SPR
T2 sequence (looked up): T1 sequence (O00560 1-298)

Biot‐RMRKKDEGSYDLGERKPSSAAYQKAPTKEFpYA‐COOH
binding to syntenin by SPR (in words) (full‐length syntenin): nonbinding

SHWTIDI
binding in clonal phage ELISA (in words) (syntenin PDZ1‐2): both PDZ domains are necessary for binding to this peptide

YYWAATGENVYS
binding in clonal phage ELISA (in words) (syntenin PDZ1‐2): loss of binding in phage ELISAs

B1: syntenin: small adaptor protein with PDZ1-2 tandem (protein)
chain: T1 sequence (O00560 1-298)
modifications: left off: GAL4AD, end not stated, kept
colocalization (in words) (nectin‐1): colocalizes with nectin‐1 at the sites of cell–cell contacts | Y2H preference (in words) (C‐terminus of nectin‐1): preferred nectin‐1 binder; also recorded: favored ligand of the C‐terminus of nectin‐1

B2: nectin‐1: cell adhesion protein PVRL1, also called nectin-1 (protein)
chain: QVVQVNDSMYGFIGTDVVLHCSFANPLPSVKITQVTWQKSTNGSKQNVAIYNPSMGVSVLAPYRERVEFLRPSFTDGTIRLSRLELEDEGVYICEFATFPTGNRESQLNLTVMAKPTNWIEGTQAVLRAKKGQDDKVLVATCTSANGKPPSVVSWETRLKGEAEYQEIRNPNGTVTVISRYRLVPSREAHQQSLACIVNYHMDRFKESLTLNVQYEPEVTIEGFDGNWYLQRMDVKLTCKADANPPATEYHWTTLNGSLPKGVEAQNRTLFFKGPINYSLAGTYICEATNPIGTRSGQVEVNITEFPYTPSPPEHGRRAGPVPTAIIGGVAGSILLVLIVVGGIVVALRRRRHTFKGDYSTKKHVYGNGYSKAGIPQHHPPMAQNLQYPDDSDDEKKAGPLGGSSYEEEEEEEEGGGGGERKVGGPHPKYDEDAKRPYFTVDEAEARQDGYGDRTLGYQYDPEQLDLAENMVSQNDGSFISKKEWYV
co-IP of endogenous proteins (in words) (syntenin): confirmed an interaction between the endogenous proteins

B3: N-terminal biotinylated nectin-1 C-terminal peptide (peptide)
peptide: Biotin-AENMVSQNDGSFISKKEWYV-OH
SMILES: CC[C@H](C)[C@H](NC(=O)[C@H](Cc1ccccc1)NC(=O)[C@H](CO)NC(=O)CNC(=O)[C@H](CC(=O)O)NC(=O)[C@H](CC(N)=O)NC(=O)[C@H](CCC(N)=O)NC(=O)[C@H](CO)NC(=O)[C@@H](NC(=O)[C@H](CCSC)NC(=O)[C@H](CC(N)=O)NC(=O)[C@H](CCC(=O)O)NC(=O)[C@H](C)NC(=O)CCCC[C@@H]1SC[C@@H]2NC(=O)N[C@@H]21)C(C)C)C(=O)N[C@@H](CO)C(=O)N[C@@H](CCCCN)C(=O)N[C@@H](CCCCN)C(=O)N[C@@H](CCC(=O)O)C(=O)N[C@@H](Cc1c[nH]c2ccccc12)C(=O)N[C@@H](Cc1ccc(O)cc1)C(=O)N[C@H](C(=O)O)C(C)C
Kd [1]: 14 µM
